For one test, the system named is L6. Description: Cytotoxicity against rat L6 cells by MTT assay. In kind it is cell-based.
Test [1] relates to Trypanosoma brucei rhodesiense. Kind of test: Antiparasitic activity against Trypanosoma brucei rhodesiense STIB 900 trypomastigotes. Type of test: functional, organism-based.
A further test deals with Trypanosoma cruzi. Description: Antiparasitic activity against Trypanosoma cruzi Tulahuen C4 amastigotes. Type of test: functional, organism-based.
The subject of another test is L929. Kind of test: Cytotoxicity against mouse L929 cells after 5 days by MTT assay. The conditions noted are these: L929, 120 h. In kind it is functional, cell-based. A digest of the protocol: (§1)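 Culture media were DMEM for KB-3-1 and L929, EBM-2 for HUVEC and RPMI for MCF-7, each with 10% FBS, at 37 °C under 10% CO2. Serial dilutions from a 1 mg/mL methanol stock were added to cell suspension (50 000/mL). After 5 days, MTT was read at 590 nm. IC50 (50% growth inhibition versus control) came from dose–response curves. Methanol served as negative control.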

A further test has as its system MCF7. Kind of test: Cytotoxicity against human MCF7 cells after 5 days by MTT assay. The following applies: MCF7, 120 h. In kind it is functional, cell-based. A digest of the protocol:
as §1

Test [2] is described as follows: Cytotoxicity against human KB-3-1 cells after 5 days by MTT assay. Type of test: functional, cell-based. The conditions noted are these: KB 3-1, 120 h. A digest of the protocol:
as §1

The subject of a further test is HUVEC. Kind of test: Cytotoxicity against HUVEC after 5 days by MTT assay. In kind it is cell-based. The following applies: Homo sapiens, 120 h. A digest of the protocol: as §1
In the next test the test system is Plasmodium falciparum. Description: Antimalarial activity against Plasmodium falciparum K1 intra-erythrocytic form. In kind it is functional, organism-based.
A further test has as its system Leishmania donovani. Description: Antileishmanial activity against Leishmania donovani MHOM-ET-67/L82 axenic amastigotes. In kind it is functional, organism-based.
Test [3] deals with Escherichia coli. Description: Antimicrobial activity against Escherichia coli at 33.5 ug/ml after 24 to 48 hrs. Type of test: functional, organism-based.
Test [4] concerns Schizosaccharomyces pombe. Description: Antifungal activity against Schizosaccharomyces pombe after 24 to 48 hrs. In kind it is functional. Summed up:
(§2)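 Broth microdilution in 96-well plates. Bacteria were grown in EBS medium. Yeasts and fungi were grown in MYC medium (1.0% phytone peptone, 1.0% glucose, 50 mM HEPES, pH 7.0). Inoculum was test organism diluted 1:100 in medium. Compound was diluted 1:1 serially from 33.5 to […] μg/mL. Plates were shaken at 600 rpm, 30 °C, for 24–48 h. MIC was the lowest concentration preventing visible growth.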

For another test, the system named is Rhodotorula glutinis. Description: Antifungal activity against Rhodotorula glutinis after 24 to 48 hrs. Type of test: functional. A digest of the protocol:
as §2

For the next test, the system named is Nocardia sp. Description: Antibacterial activity against Nocardia flava after 24 to 48 hrs. Type of test: functional. A digest of the protocol: as §2
A further test deals with Micrococcus luteus. Description: Antibacterial activity against Micrococcus luteus after 24 to 48 hrs. Type of test: functional. A digest of the protocol: as §2
A further test has as its system Mucor hiemalis. Description: Antifungal activity against Mucor hiemalis after 24 to 48 hrs. In kind it is functional. A digest of the protocol: as §2
The subject of test [5] is Escherichia coli. Kind of test: Antimicrobial activity against Escherichia coli after 24 to 48 hrs. Type of test: functional, organism-based. A digest of the protocol:
as §2

For test [6], the system named is Schizosaccharomyces pombe. Description: Antifungal activity against Schizosaccharomyces pombe at 33.5 ug/ml after 24 to 48 hrs. In kind it is functional, organism-based.

≈ marks a conversion by molar mass, not a printed value. Calls of active or inactive are those of the source. The rule behind the calls is not given here. A value given as a limit tells only on which side of the number the result lay.

As for `Cc1nc2ccccc2c2cc[nH]c12` [MARINOQUINOLINE A], the 50% inhibitory concentration (IC50) with L6 was determined as 30.6 µM; in test [1] it was 54.4 µM; in the test with Trypanosoma cruzi it was 29.5 µM; with L929 it was 5.5 µg/mL (≈ 30.2 µM); with MCF7, 3.5 µg/mL (≈ 19.2 µM); in test [2] it was 2.2 µg/mL (≈ 12.1 µM). The IC50 with HUVEC was 1.5 µg/mL (≈ 8.23 µM); in the test on Plasmodium falciparum it was 9.8 µM; in the test with Leishmania donovani, > 549 µM. Also, the outcome in the test with Escherichia coli [3] was Active.
On to `c1ccc(Cc2nc3ccccc3c3cc[nH]c23)cc1` [MARINOQUINOLINE C], for which the IC50 in the test on L6 turned out to be 39.1 µM; in test [1] it was 42.2 µM; in the test on Trypanosoma cruzi, 28.3 µM; in the test with L929, 5.4 µg/mL (≈ 20.9 µM); in the test on MCF7, 2.6 µg/mL (≈ 10.1 µM); in [2], 2 µg/mL (≈ 7.74 µM). The IC50 with HUVEC is 0.55 µg/mL (≈ 2.13 µM); in the test on Plasmodium falciparum, 5.5 µM; with Leishmania donovani, 58.8 µM. Further, the MIC (in test [4]; in the test with Rhodotorula glutinis) was 33.5 µg/mL (≈ 130 µM) throughout.
Consider `Oc1ccc(Cc2nc3ccccc3c3cc[nH]c23)cc1` [MARINOQUINOLINE D], for which the IC50 is 66.4 µM with L6; 61.2 µM in test [1]; 27 µM in the test with Trypanosoma cruzi; 1.1 µg/mL (≈ 4.01 µM) in the test with L929; 3.2 µg/mL (≈ 11.7 µM) in the test on MCF7; 3.2 µg/mL (≈ 11.7 µM) in test [2]. The half-inhibitory concentration (IC50) in the test on HUVEC stood at 2.5 µg/mL (≈ 9.11 µM); in the test on Plasmodium falciparum, 15 µM; with Leishmania donovani, 120 µM. In addition, the result (with Nocardia sp.; in the test on Micrococcus luteus; in test [4]; with Mucor hiemalis; in the test on Rhodotorula glutinis; in the test with Escherichia coli [5]) was inactive.
Consider `c1ccc2c(c1)nc(-c1c[nH]c3ccccc13)c1[nH]ccc12` [MARINOQUINOLINE E], for which the IC50 is 35.6 µM with L6; 51.5 µM in [1]; 23.6 µM in the test with Trypanosoma cruzi; 5.5 µg/mL (≈ 19.4 µM) in the test on L929; 1.9 µg/mL (≈ 6.71 µM) with MCF7; 4.5 µg/mL (≈ 15.9 µM) in test [2]. For the same compound, the values for the IC50 in the test with HUVEC, in the test with Plasmodium falciparum and with Leishmania donovani were 5.8 µg/mL (≈ 20.5 µM), 7.6 µM and 63.9 µM, respectively. Moreover, the minimum inhibitory concentration (MIC) (with Nocardia sp.; with Micrococcus luteus; in test [4]; in the test on Mucor hiemalis; in the test on Rhodotorula glutinis) was 33.5 µg/mL (≈ 118 µM) throughout.
Turning to `O=C(c1c[nH]c2ccccc12)c1nc2ccccc2c2cc[nH]c12` [MARINOQUINOLINE F], the IC50 with L6 came to 12.5 µM; in [1] it was 39 µM; in the test with Trypanosoma cruzi, 21.8 µM; in the test with L929, 4.1 µg/mL (≈ 13.2 µM); with MCF7 it was 1.6 µg/mL (≈ 5.14 µM); in test [2], 0.3 µg/mL (≈ 0.964 µM). The IC50 in the test with HUVEC came out at 2.8 µg/mL (≈ 8.99 µM); with Plasmodium falciparum it was 1.7 µM; in the test on Leishmania donovani, 16.1 µM. Further, in test [6], the outcome was Active.
Consider `Nc1nc(N)nc(Nc2ccc([As]3SCC(CO)S3)cc2)n1` (centres undefined) [MELARSOPROL], for which, in test [1], the midpoint of inhibition, the IC50, lay at 0.012 µM. This counts as double-digit nanomolar.
With `COc1cc([C@@H]2c3cc4c(cc3[C@H](O)[C@H]3COC(=O)[C@H]23)OCO4)cc(OC)c1OC` [PODOFILOX], in the test on L6, it took 0.021 µM to reach half-maximal inhibition (IC50).
In the case of `CC[C@]1(O)C[C@@H]2CN(CCc3c([nH]c4ccccc34)[C@@](C(=O)OC)(c3cc4c(cc3OC)N(C)[C@H]3[C@@](O)(C(=O)OC)[C@H](OC(C)=O)[C@]5(CC)C=CCN6CC[C@]43[C@@H]65)C2)C1` [VINBLASTINE], the figures for the IC50 (in the test on L929; in test [2]) were 0.018 µg/mL (≈ 0.0222 µM) and 0.0086 µg/mL (≈ 0.0106 µM), respectively.
